Reference: ChEMBL document CHEMBL1147254, “New bioactive polyphenols from Theobroma grandiflorum ("cupuaçu")” (J Nat Prod, 2003)

How the values were obtained:
[1] = tested on: Radical scavenging activity; experiment: Antioxidant activity assessed as DPPH radical scavenging activity after 30 mins; type: functional
Outline: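 Test samples in DMSO were mixed with a 300 µM ethanolic DPPH solution and incubated at 37 °C.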

SW480 = experiment: Cytotoxicity against human SW480 cells after 72 hrs by MTT assay; type: functional, cell-based; details: SW480, 72 h
Outline: (§1)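 About 30 000 cells per well were seeded in 96-well plates, and the medium was replaced once cultures reached 40% confluence.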

HCT-116 = experiment: Cytotoxicity against human HCT116 cells after 72 hrs by MTT assay; type: functional, cell-based; details: HCT-116, 72 h; outline: as §1

| IC50 [1] [µM] | SMILES | IC50 (SW480) [µM] | IC50 (HCT-116) [µM] |
| --- | --- | --- | --- |
| 49 | Oc1cc(O)c2c(c1)O[C@H](c1ccc(O)c(O)c1)[C@H](O)C2 [(-)-EPICATECHIN] | – | – |
| 120 | O=C(O)[C@H]1O[C@@H](Oc2c(O)cc(O)c3c(=O)cc(-c4ccc(O)c(O)c4)oc23)[C@H](O)[C@@H](OS(=O)(=O)O)[C@@H]1O [THEOGRANDIN II] | 125 | 143 |
| 341 | O=C(O)[C@H]1O[C@@H](Oc2c(O)cc(O)c3c(=O)cc(-c4ccc(O)cc4)oc23)[C@H](O)[C@@H](OS(=O)(=O)O)[C@@H]1O [THEOGRANDIN I] | 164 | 205 |
| 89.7 | O=c1c(O)c(-c2ccc(O)cc2)oc2cc(O)cc(O)c12 [KAEMPFEROL] | – | – |
| 44.4 | O=C(O)[C@H]1O[C@@H](Oc2c(-c3ccc(O)c(O)c3)oc3cc(O)cc(O)c3c2=O)[C@H](O)[C@@H](O)[C@@H]1O [QUERCETIN GLUCURONIDE] | – | – |
| 69.2 | COC(=O)[C@H]1O[C@@H](Oc2c(O)cc(O)c3c(=O)cc(-c4ccc(O)cc4)oc23)[C@H](O)[C@@H](O)[C@@H]1O | – | – |
| 68.1 | O=C(O)[C@H]1O[C@@H](Oc2c(O)cc(O)c3c(=O)cc(-c4ccc(O)cc4)oc23)[C@H](O)[C@@H](O)[C@@H]1O | – | – |
| 58.2 | O=C(O)[C@H]1O[C@@H](Oc2c(O)cc(O)c3c(=O)cc(-c4ccc(O)c(O)c4)oc23)[C@H](O)[C@@H](O)[C@@H]1O | – | – |
| 41.6 | COC(=O)[C@H]1O[C@@H](Oc2c(-c3ccc(O)c(O)c3)oc3cc(O)cc(O)c3c2=O)[C@H](O)[C@@H](O)[C@@H]1O | – | – |
| 49 | Oc1cc(O)c2c(c1)O[C@H](c1ccc(O)c(O)c1)[C@@H](O)C2 [CIANIDANOL] | – | – |

| SMILES | IC50 [1] [µM] | IC50 (SW480) [µM] | IC50 (HCT-116) [µM] |
| --- | --- | --- | --- |
| O=c1c(O)c(-c2ccc(O)c(O)c2)oc2cc(O)cc(O)c12 [QUERCETIN] | 39.7 | – | – |
